Assays:
[1] = AUClast in BALB/c mouse at 10 mg/kg, po by HPLC analysis; assay type: ADME, organism-based; details: in vivo
Method in brief: (§1)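 Female BALB/c mice dosed 5 mg/kg i.v. in 10% DMSO/10% cyclodextrin in saline, or 10 mg/kg i.p. or orally at 1 mg/mL in 40% PEG400/saline. Plasma taken at 5, 10, 15, 30, 60, 90, 120, 180, 240 and 360 min, three mice per time. Acetonitrile precipitation, C18 HPLC with UV detection at 329 nm against a plasma standard curve. Parameters derived from mean concentrations.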

[2] = Oral bioavailability in BALB/c mouse at 10 mg/kg by HPLC analysis; assay type: ADME, organism-based; details: in vivo; method in brief: as §1
[3] = Ratio of drug level in liver to plasma of human SW620 cell xenografted athymic nude CD1 mouse at 10 mg/kg, ip measured after 90 mins by HPLC analysis; assay type: ADME, organism-based
Method in brief: (§2)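 Female CD-1 nu/nu mice bearing s.c. flank SW620 tumours (1×10^7 cells, ~650 mm³ at 10–14 days) given 10 mg/kg i.p. Tissues snap frozen, homogenised 1:3 in PBS. Acetonitrile precipitation, C18 HPLC with acetate pH 5/acetonitrile 75:25 mobile phase, UV 329 nm; tissue levels by method of addition. Tissue/plasma ratio, mean of three mice per time.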

[4] = Clearance in BALB/c mouse at 10 mg/kg, po by HPLC analysis; assay type: ADME, organism-based; details: in vivo; method in brief: as §1
[5] = Ratio of drug level in liver to plasma of human SW620 cell xenografted athymic nude CD1 mouse at 10 mg/kg, ip measured after 15 mins by HPLC analysis; assay type: ADME, organism-based; method in brief: as §2
[6] = Clearance in BALB/c mouse at 10 mg/kg, ip by HPLC analysis; assay type: ADME, organism-based; details: in vivo; method in brief: as §1
[7] = AUCinfinity in BALB/c mouse at 5 mg/kg, iv by HPLC analysis; assay type: ADME, organism-based; details: in vivo; method in brief: as §1
[8] = Ratio of drug level in tumor to plasma of human SW620 cell xenografted athymic nude CD1 mouse at 10 mg/kg, ip measured after 60 mins by HPLC analysis; assay type: ADME, organism-based; details: tumor and plasma; method in brief: as §2
[9] = tested on: SW-620; assay: Cell cycle arrest in human SW620 cells assessed as increase in G1-phase cell population at 1 umol/L measured after 16 hrs by propidium iodide staining based flow cytometry relative to control; details: sw-620, 16 h, 1 µM
[10] = Ratio of drug level in spleen to plasma of human SW620 cell xenografted athymic nude CD1 mouse at 10 mg/kg, ip measured after 240 mins by HPLC analysis; assay type: ADME, organism-based; method in brief: as §2
[11] = Tmax in BALB/c mouse at 5 mg/kg, iv by HPLC analysis; assay type: ADME, organism-based; details: in vivo; method in brief: as §1
[12] = Ratio of drug level in tumor to plasma of human SW620 cell xenografted athymic nude CD1 mouse at 10 mg/kg, ip measured after 30 mins by HPLC analysis; assay type: ADME, organism-based; details: tumor and plasma; method in brief: as §2
[13] = Drug level in tumor of human SW620 cell xenografted athymic nude CD1 mouse at 10 mg/kg, ip measured after 4 hrs by HPLC analysis; assay type: ADME, organism-based, Neoplasm, SW-620; details: read-out: Drug uptake
Method in brief: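 CD1 nu/nu female mice carry s.c. SW620 flank tumours (1×10^7 cells), used at ~650 mm³. Single 10 mg/kg i.p. dose, tumour excised and snap frozen at time points up to 240 min, then homogenized 1:3 in PBS. HPLC-UV at 329 nm; tissue levels by the method of addition. Three mice per time point.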

[14] = Growth inhibition of human SW620 cells at 1 umol/L measured after 5 days by crystal violet staining based assay relative to control; assay type: toxicity, cell-based, SW-620; details: dose 1 µmol/L, time 5 day, read-out: GI
Method in brief: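 LoVo and SW620 cells in 96-well plates under 5-day continuous exposure to agent, and growth measured relative to control.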

[15] = Ratio of drug level in tumor to plasma of human SW620 cell xenografted athymic nude CD1 mouse at 10 mg/kg, ip measured after 15 mins by HPLC analysis; assay type: ADME, organism-based; details: tumor and plasma; method in brief: as §2
[16] = In vivo inhibition of DNA-PK in human SW620 cells xenografted athymic nude CD1 mouse assessed as potentiation of etoposide phosphate-induced antitumor activity at 10 mg/kg, ip administered 5 times daily for 5 days relative to control; assay type: functional, SW-620; details: time 5 day
Method in brief: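 CD-1 nude mice carry palpable s.c. SW620 xenografts (~5×5 mm, 8-10 days), five per group. Treated i.p. daily for 5 days with saline, agent in 40% PEG 400/saline, etoposide phosphate 11.35 mg/kg (equal to 10 mg/kg etoposide), or both, agent given immediately before etoposide phosphate. Read-outs are median relative tumour volume, time to 4× volume (growth delay) and body weight.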

O=c1cc(N2CCOCC2)oc2c(-c3cccc4c3sc3ccccc34)cccc12
AUC(0-t) [1]: 817 ng·h/mL | bioavailability [2]: 33% | Kp at 1.5 h [3]: 19 | CL/F [4]: 140 mL/min/kg | Kp at 0.25 h [5]: 6.4 | CL/F [6]: 66 mL/min/kg | AUC(0-inf) [7]: 1300 ng·h/mL | Kp at 1 h [8]: 0.44 | Activity [9]: 15% | Kp at 4 h [10]: 19 | Tmax [11]: 5 min | Kp at 0.5 h [12]: 1.4 | concentration at 4 h [13]: 500 nM | inhibition at 120 h, 1 µM [14]: 8% | Kp at 0.25 h [15]: 0.38 | Efficacy [16]: 100%

— ChEMBL document CHEMBL5661969, “Preclinical evaluation of a potent novel DNA-dependent protein kinase inhibitor NU7441” (Cancer Res, 2006)
